The subject of data set [1] is Trypanosoma brucei brucei. Nature of the data set: Trypanocidal activity against bloodstream form of Trypanosoma brucei brucei 427 after 72 hrs by Alamar blue assay. The class given is functional, organism-based. The conditions noted are these: Trypanosoma brucei, 427, 72 h. The procedure, abridged:
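Bloodstream-form T. b. brucei strain 427 grown at 37°C in HMI9 with 10% fetal calf serum and 2.5 µg ml-1 G418, exposed to serially diluted compounds for 72 h. Viability read by Alamar Blue. Four replicates; EC50 ± standard deviation and slope factor from curve fitting.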

The next data set concerns HeLa. Put plainly: Cytotoxicity against human HeLa cells after 65 hrs by Alamar blue assay. The data set is classed as cell-based.
Data set [2] is described as follows: Selectivity index, ratio of EC50 for human HeLa cells to EC50 for bloodstream form of Trypanosoma brucei brucei 427. The data set is classed as toxicity, cell-based. The conditions noted are these: read-out: Ratio EC50.
Data set [3] has as its system Trypanosoma brucei rhodesiense. Put plainly: Trypanocidal activity against Trypanosoma brucei rhodesiense Z310 after 72 hrs by Alamar blue assay. The class given is functional, organism-based. Particulars: Z310, 72 h. The procedure, abridged: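 T. b. rhodesiense strain Z310 cultured at 37°C in HMI9 with 10% fetal calf serum, without G418, and exposed to compounds for 72 h. Alamar Blue viability read-out. Four replicates; EC50 ± standard deviation from curve fitting.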
Background: Resazurin is reduced to fluorescent resorufin, in cell work by metabolically active cells.

Data set [4] has as its system Trypanosoma brucei. Put plainly: Antitrypanosomal activity against trypomastigote form of Trypanosoma brucei. The class given is functional, organism-based. The procedure, abridged:
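Bloodstream-form T. b. brucei strain 427 grown at 37°C in HMI9 with 10% fetal calf serum and 2.5 μg ml-1 G418; viability read by Alamar Blue after 72 h compound exposure. Four replicates, EC50 ± standard deviation and slope factor from curve fitting.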

Data set [5] has as its system Trypanosoma brucei. Put plainly: Trypanocidal activity against bloodstream form of N-(4-(allyloxy)-3-(trifluoromethyl)phenyl)-5-nitrofuran-2-carboxamide-resistant Trypanosoma brucei after 72 hrs by Alamar blue assay. The class given is functional, organism-based.
Data set [6] concerns Trypanosoma brucei. Nature of the data set: Trypanocidal activity against bloodstream form of nifurtimox-resistant Trypanosoma brucei after 72 hrs by Alamar blue assay. The data set is classed as functional, organism-based.
Data set [7] is described as follows: Selectivity ratio of EC50 for bloodstream form of N-(4-(allyloxy)-3-(trifluoromethyl)phenyl)-5-nitrofuran-2-carboxamide-resistant Trypanosoma brucei to EC50 for bloodstream form of wild type Trypanosoma brucei brucei 427. The data set is classed as functional.
The test system of data set [8] is Trypanosoma brucei brucei. Put plainly: Ratio of nifurtimox EC50 to compound EC50 for bloodstream form of wild type Trypanosoma brucei brucei 427. The class given is functional.
Data set [9] in a line: Selectivity ratio of EC50 for bloodstream form of nifurtimox-resistant Trypanosoma brucei to EC50 for bloodstream form of wild type Trypanosoma brucei brucei 427. The class given is functional.

By EC50 is commonly meant the midpoint of the concentration-response curve. A high value points to a need for much substance.

Consider `CCc1cc(C(N)=O)c(NC(=O)c2n[nH]cc2[N+](=O)[O-])s1`, for which the EC50 in [1] was above 300000 nM; in the data set with HeLa it was above 20000 nM.
Taken in the same sequence, the figures for `CCc1cc(C(=O)O)c(NC(=O)c2ccc([N+](=O)[O-])o2)s1` were 959 nM and above 20000 nM.
With `COC(=O)c1ccc(NC(=O)c2ccc([N+](=O)[O-])o2)cc1`, in data set [2], the selectivity ratio was above 29. Besides, the EC50 was 680 nM in data set [1] and above 20000 nM in the data set with HeLa.
For `CCNC(=O)c1cc(CC)sc1NC(=O)c1ccc([N+](=O)[O-])o1`, the EC50 was 202 nM in data set [3], 147 nM in data set [1] and above 20000 nM with HeLa. Moreover, the selectivity ratio in data set [2] was above 136.
As to `COc1ccc(NC(=O)c2ccc([N+](=O)[O-])o2)cc1C(F)(F)F`, the selectivity ratio in [2] is above 2560. For the same compound, the EC50 in [1] was 7.8 nM; with HeLa, above 20000 nM.
With `CCc1cc(C(N)=O)c(N)s1`, the EC50 in data set [1] is 32600 nM; in the data set on HeLa, above 20000 nM.
Consider `CCOC(=O)c1ccsc1NC(=O)c1ccc([N+](=O)[O-])o1`, for which the selectivity ratio in data set [2] is above 278. In addition, the results for the EC50 (in data set [1]; in the data set on HeLa) were 72.3 nM and above 20000 nM, respectively.
In the case of `O=C(NNC(=O)c1ccc([N+](=O)[O-])o1)c1ccc2ccccc2c1`, the EC50 in the data set with Trypanosoma brucei [4] came to 130 nM.
For the compound `O=C(Nc1ccc(C(F)(F)F)cc1)c1ccc([N+](=O)[O-])o1`, the EC50 in data set [3] is 159 nM; in data set [1], 126 nM; in the data set on HeLa, above 20000 nM. Also, in data set [2], the selectivity ratio was above 158.
As for `Cc1csc(N)c1C(N)=O`, the EC50 is 65100 nM in data set [1] and above 20000 nM in the data set on HeLa.
Regarding `COc1cccc(NC(=O)c2ccc([N+](=O)[O-])o2)c1`, the selectivity ratio in [2] was above 345. The EC50 in data set [1] was 58.6 nM; with HeLa, above 20000 nM.
For the compound `Nc1nc(N)nc(Nc2ccc([As]3SCC(CO)S3)cc2)n1` (stereo not given) [MELARSOPROL], the EC50 in [3] was determined as 7.8 nM.
On to `CCc1cc(C(N)=O)c(NC(=O)c2cccc([N+](=O)[O-])c2)s1`, for which the selectivity ratio in data set [2] was above 8. Besides, the EC50 in data set [1] was 2600 nM; in the data set with HeLa it was above 20000 nM.
Regarding `O=[N+]([O-])c1ccc(CNc2ccccc2)o1`, the EC50 was 113000 nM in [1] and above 20000 nM with HeLa.
With `C=CCOc1ccc(NC(=O)c2ccc([N+](=O)[O-])o2)cc1C(F)(F)F`, the EC50 with Trypanosoma brucei [5] is 29.3 nM; in data set [3], 2.9 nM; with Trypanosoma brucei [6] it was 7.8 nM; in [1], 2.4 nM; with HeLa, above 20000 nM. For the same compound, the selectivity ratio in data set [2] is above 8330. In addition, the Ratio EC50 in data set [7] was found to be 14; in data set [8], 1000; in [9], 3.
In the case of `CCc1cc(C(N)=O)c(NCc2ccc([N+](=O)[O-])o2)s1`, the selectivity ratio in [2] is above 4. Also, the figures for the EC50 (in data set [1]; in the data set with HeLa) were 5300 nM and above 20000 nM, respectively.
With `N=C(N)c1ccc(OCCCCCOc2ccc(C(=N)N)cc2)cc1` [PENTAMIDINE], the midpoint of the response in the data set with Trypanosoma brucei [5], the EC50, lay at 1.1 nM. The Ratio EC50 in data set [9] came to 2.
As to `COc1cc(NC(=O)c2ccc([N+](=O)[O-])o2)cc(C(F)(F)F)c1`, the selectivity ratio in [2] is above 752. Moreover, the EC50 in [1] is 26.6 nM; in the data set with HeLa, above 20000 nM.
In the case of `O=C(Nc1ccccc1)c1ccc([N+](=O)[O-])o1`, in data set [2], the selectivity ratio is above 710. Further, the EC50 in [1] is 28.1 nM; in the data set with HeLa, above 20000 nM.
Taken in the same sequence, the figures for `O=C(NCc1ccccn1)c1ccc([N+](=O)[O-])o1` were above 68, 291 nM and above 20000 nM.
For `CC1CS(=O)(=O)CCN1/N=C/c1ccc([N+](=O)[O-])o1` (stereo not given) [NIFURTIMOX], the results for the EC50 (with Trypanosoma brucei [5]; in [3]; in the data set with HeLa) were 7300 nM, 1710 nM and 91200 nM, respectively. The selectivity ratio in data set [2] stood at 38. Besides, in data set [7], the Ratio EC50 came out at 3.
For `O=C(Nc1cccs1)c1ccc([N+](=O)[O-])o1`, in [2], the selectivity ratio is above 322. For the same compound, the EC50 in data set [1] is 62.6 nM; in the data set with HeLa it was above 20000 nM.
Taken in the same sequence, the figures for `O=C(Nc1ccc(O)cc1)c1ccc([N+](=O)[O-])o1` were above 50, 394 nM and above 20000 nM.
Taken in the same sequence, the figures for `C=CCOc1ccc(NC(=O)c2ccc([N+](=O)[O-])o2)cc1` were above 258, 7.73 nM and above 20000 nM.
Turning to `O=C(Nc1ccc(O)c(C(F)(F)F)c1)c1ccc([N+](=O)[O-])o1`, in [2], the selectivity ratio is above 9. Further, the EC50 was 2200 nM in [1] and above 20000 nM in the data set with HeLa.
For the compound `CCCCc1cc(C(=O)OCC)c(NC(=O)c2ccc([N+](=O)[O-])o2)s1`, in [2], the selectivity ratio is above 160. Moreover, the EC50 is 125 nM in data set [1] and above 20000 nM with HeLa.
In the case of `O=C(Nc1cc(C(F)(F)F)cc(C(F)(F)F)c1)c1ccc([N+](=O)[O-])o1`, the selectivity ratio in [2] was above 78. For the same compound, the EC50 in data set [1] was 128 nM; with HeLa, above 10000 nM.
For `CCc1cc(C(=O)OC)c(NC(=O)c2ccc([N+](=O)[O-])o2)s1`, the selectivity ratio in data set [2] was above 950. For the same compound, the EC50 was 21 nM in data set [1] and above 20000 nM in the data set with HeLa.
Taken in the same sequence, the figures for `CCc1cc(C(=O)NCCO)c(NC(=O)c2ccc([N+](=O)[O-])o2)s1` were above 253, 79.6 nM and above 20000 nM.
`O=C(NC1CCCCC1)c1ccc([N+](=O)[O-])o1`: the selectivity ratio in [2] was above 86. Moreover, the results for the concentration for a half-maximal effect (EC50) (in [1]; in the data set on HeLa) were 231 nM and above 20000 nM, respectively.
On to `O=C(Nc1cccc(C(F)(F)F)c1)c1ccc([N+](=O)[O-])o1`, for which the EC50 was 9.4 nM in data set [3], 4.69 nM in data set [1] and above 20000 nM in the data set with HeLa. The selectivity ratio in data set [2] was above 4450.
Consider `CCCCOC(=O)c1cc(CC)sc1NC(=O)c1ccc([N+](=O)[O-])o1`, for which the selectivity ratio in data set [2] was above 625. The half-maximal effective concentration (EC50) in data set [1] is 32.6 nM; in the data set on HeLa it was above 20000 nM.
`CCOC(=O)c1cc(CC)sc1NC(=O)c1ccc([N+](=O)[O-])o1`: the EC50 in data set [3] was 44.2 nM; in data set [1], 31.3 nM; with HeLa it was above 20000 nM. For the same compound, the selectivity ratio in [2] was above 640. For the same compound, the “Ratio EC50” value in [8] is recorded as 100.
Turning to `COC(=O)c1ccc([N+](=O)[O-])o1`, the EC50 in data set [1] was 67000 nM; with HeLa, above 20000 nM.
Turning to `CCc1cc(C(N)=O)c(NC(=O)c2ccc([N+](=O)[O-])cc2)s1`, the EC50 (in [1]; in the data set with HeLa) was above 20000 nM in each case.
As for `C=CCOc1ccc(N(CC=C)C(=O)c2ccc([N+](=O)[O-])o2)cc1C(F)(F)F`, in data set [2], the selectivity ratio is above 9. For the same compound, the EC50 in data set [1] was 2200 nM; in the data set on HeLa it was above 20000 nM.
On to `O=C(Nc1cccc(Br)c1)c1ccc([N+](=O)[O-])o1`, for which the selectivity ratio in data set [2] is above 192. The EC50 in data set [1] is 104 nM; in the data set with HeLa, above 20000 nM.
Take `O=C(NCc1cccc(C(F)(F)F)c1)c1ccc([N+](=O)[O-])o1`: in data set [2], the selectivity ratio was above 1150. Moreover, the EC50 in data set [1] is 17.4 nM; in the data set on HeLa, above 20000 nM.
Turning to `O=C(Nc1ccccc1)c1ccco1`, the half-maximal effective concentration (EC50) (in [1]; in the data set on HeLa) was above 20000 nM each time.
Regarding `O=C(Nc1ccc(Cl)cc1)c1ccc([N+](=O)[O-])o1`, the selectivity ratio in data set [2] is above 48. For the same compound, the figures for the EC50 (in data set [1]; in the data set on HeLa) were 412 nM and above 20000 nM, respectively.
Consider `O=C(NCc1ccccc1)c1ccc([N+](=O)[O-])o1`, for which the selectivity ratio in [2] was above 732. In addition, the EC50 in data set [1] was 27.3 nM; with HeLa, above 20000 nM.
Consider `CCc1cc(C(N)=O)c(NC(=O)c2ccccc2[N+](=O)[O-])s1`, for which the EC50 was 26100 nM in [1] and above 20000 nM in the data set on HeLa.
Consider `COc1ccc(NC(=O)c2ccc([N+](=O)[O-])o2)cc1`, for which the selectivity ratio in data set [2] was above 261. For the same compound, the EC50 was 76.5 nM in data set [1] and above 20000 nM in the data set with HeLa.
Taken in the same sequence, the figures for `COc1ccc(NC(=O)c2ccc([N+](=O)[O-])o2)cc1C` were above 525, 38 nM and above 20000 nM.
Taken in the same sequence, the figures for `CCCCNC(=O)c1cc(CC)sc1NC(=O)c1ccc([N+](=O)[O-])o1` were above 60, 336 nM and above 20000 nM.
Take `CCOC(=O)c1cc(CC)sc1NC(=O)c1ccco1`: the EC50 (in data set [1]; in the data set on HeLa) was above 20000 nM throughout.
On to `CCc1cc(C(N)=O)c(NC(=O)c2ccc([N+](=O)[O-])o2)s1`, for which the EC50 in [3] was 23.1 nM; in [1] it was 17.3 nM; in the data set with HeLa it was above 20000 nM. Besides, the selectivity ratio in data set [2] was above 1160.

(Values after ChEMBL document CHEMBL2311355, “A class of 5-nitro-2-furancarboxylamides with potent trypanocidal activity against Trypanosoma brucei in vitro” (J Med Chem, 2013).)
